From ChEMBL document CHEMBL1123360, “Oxidation of 4-aryl- and 4-alkyl-substituted 2,6-dimethyl-3,5-bis(alkoxycarbonyl)-1,4-dihydropyridines by human liver microsomes and immunochemical evidence for the involvement of a form of cytochrome P-450” (J Med Chem, 1986)
Values belong to the molecule of their own block, whether it stands above or below them.

Tests used:
Cytochrome P450 3A4 [1] = target: T1, Cytochrome P450 3A4 (Homo sapiens, UniProt P08684); assay: Rate of Oxidation in human liver microsomes is measured as mean (nmol product) formed / min per nmol cytochrome P-450
T1 sequence (P08684 whole entry): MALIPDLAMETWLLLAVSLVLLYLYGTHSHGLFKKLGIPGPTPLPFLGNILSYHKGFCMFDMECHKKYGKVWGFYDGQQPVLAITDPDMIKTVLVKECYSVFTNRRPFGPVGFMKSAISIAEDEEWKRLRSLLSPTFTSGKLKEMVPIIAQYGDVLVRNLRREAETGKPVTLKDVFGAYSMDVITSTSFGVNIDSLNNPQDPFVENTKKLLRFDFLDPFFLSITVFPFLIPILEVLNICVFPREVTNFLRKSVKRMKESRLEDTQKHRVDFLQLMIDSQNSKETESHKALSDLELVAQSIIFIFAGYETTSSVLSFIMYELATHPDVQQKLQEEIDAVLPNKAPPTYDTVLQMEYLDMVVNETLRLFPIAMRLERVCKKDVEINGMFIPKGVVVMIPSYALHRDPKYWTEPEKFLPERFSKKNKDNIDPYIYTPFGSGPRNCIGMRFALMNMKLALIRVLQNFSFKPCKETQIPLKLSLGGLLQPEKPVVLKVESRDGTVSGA

Cytochrome P450 3A4 [2] = target: T1, Cytochrome P450 3A4; assay: Percent inhibition of human liver microsome cytochrome P-450 mediated nifedipine oxidase activity without NADPH; settings: microsomes
How it was run: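 Microsomes (HL 95, 500 pmol P-450 in 0.5 mL 50 mM potassium phosphate, pH 7.85) preincubated 20 min at 37 °C with compound (50 μM) without NADPH-generating system. […] Values corrected for methanol solvent.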

[3] = Percent inhibition of human liver microsome cytochrome P-450 mediated phenacetin O-deethylase activity without NADPH; Phenacetin O-deethylase activity inhibited by 40%; settings: microsomes
Cytochrome P450 3A4 [4] = target: T1, Cytochrome P450 3A4; assay: Percent inhibition of human liver microsome cytochrome P-450 mediated nifedipine oxidase activity in the presence of NADPH; settings: microsomes
How it was run: (§1)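 Human liver microsomes (sample HL 95) preincubated with test compound (50 μM) plus NADPH-generating system for 20 min at 37 °C. […] Activity measured afterwards; values corrected for inhibition by methanol solvent alone.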

[5] = Percent inhibition of human liver microsome cytochrome P-450 mediated hexobarbital 3'-hydroxylase activity in the presence of NADPH; settings: microsomes; how it was run: as §1
[6] = Percent inhibition of human liver microsome cytochrome P-450 mediated phenacetin O-deethylase activity in the presence of NADPH; settings: microsomes; how it was run: as §1
Cytochrome P450 3A4 [7] = target: T1, Cytochrome P450 3A4; assay: Rate of Oxidation in human liver microsomes as mean (nmol product) formed/min/nmol cytochrome P-450; e denotes Product not separated with HPCL system; type: ADME, Microsome
How it was run: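 NADPH-fortified human liver microsomes (HL 94, HL 95, HL 96; usually 50 pmol P-450), substrate 0.2 mM, 100 mM potassium phosphate pH 7.85, 37 °C, 10 min, amber vials. Stopped with Na2CO3/NaCl pH 10.5 and extracted into CH2Cl2. Pyridine product quantified by isocratic reversed-phase HPLC (UV 254 and/or 280 nm) against external standards by peak height. Value is the mean with range over the three samples.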

Rate of oxidation (Cytochrome P450 3A4 [1]): 0.51
SMILES: CCOC(=O)C1=C(C)NC(C)=C(C(=O)OCC)C1c1ccccc1

Rate of oxidation (Cytochrome P450 3A4 [1]): 0.53
SMILES: COC(=O)C1=C(C)NC(C)=C(C(=O)OC)C1c1ccccc1

Rate of oxidation (Cytochrome P450 3A4 [1]): 0.41
SMILES: COC(=O)C1=C(C)N=C(C)/C(=C(\O)OC)C1c1cccc(C#N)c1 (stereo unspecified)

Rate of oxidation (Cytochrome P450 3A4 [1]): 0.51
SMILES: COC(=O)C1=C(C)N=C(C)/C(=C(\O)OC)C1c1ccc(C)cc1 (stereo unspecified)

Rate of oxidation (Cytochrome P450 3A4 [1]): 0.67
SMILES: CCCCCO/C(O)=C1\C(C)=NC(C)=C(C(=O)OCCOCCC)C1c1cccc([N+](=O)[O-])c1 (stereo unspecified)

Rate of oxidation (Cytochrome P450 3A4 [1]): 0.76
SMILES: COC(=O)C1=C(C)N=C(C)/C(=C(/O)OC)C1c1c(F)cccc1Cl (stereo unspecified)

Inhibition (Cytochrome P450 3A4 [2]): 45% | Inhibition [3]: 40% | Rate of oxidation (Cytochrome P450 3A4 [1]): 0.12 | Inhibition (Cytochrome P450 3A4 [4]): 89% | Inhibition [5]: 82%
SMILES: CCOC(=O)C1=C(C)N=C(C)/C(=C(/O)OCC)C1CC (stereo unspecified)

Inhibition (Cytochrome P450 3A4 [2]): 25% | Rate of oxidation (Cytochrome P450 3A4 [1]): 0.25 | Inhibition [6]: 50% | Inhibition (Cytochrome P450 3A4 [4]): 86% | Inhibition [5]: 80%
SMILES: COC(=O)C1=C(C)N=C(C)/C(=C(/O)OC)C1Cc1ccccc1 (stereo unspecified)

Rate of oxidation (Cytochrome P450 3A4 [1]): 0.5
SMILES: COC(=O)C1=C(C)N=C(C)/C(=C(/O)OC)C1c1cccc(Cl)c1 (stereo unspecified)

Rate of oxidation (Cytochrome P450 3A4 [1]): 0.45
SMILES: COC(=O)C1=C(C)N=C(C)/C(=C(/O)OC)C1c1ccc(C(F)(F)F)cc1 (stereo unspecified)

Rate of oxidation (Cytochrome P450 3A4 [1]): 0.61
SMILES: COC(=O)C1=C(C)N=C(C)/C(=C(/O)OC)C1c1ccc(Cl)c([N+](=O)[O-])c1 (stereo unspecified)

Inhibition (Cytochrome P450 3A4 [2]): 27% | Rate of oxidation (Cytochrome P450 3A4 [1]): 0.12 | Inhibition [6]: 59% | Inhibition (Cytochrome P450 3A4 [4]): 86% | Inhibition [5]: 82%
SMILES: COC(=O)C1=C(C)N=C(C)/C(=C(/O)OC)C1C1CC=CCC1 (stereo unspecified)

Rate of oxidation (Cytochrome P450 3A4 [7]): Not separated | Inhibition (Cytochrome P450 3A4 [2]): 32% | Inhibition [6]: 55% | Inhibition (Cytochrome P450 3A4 [4]): 89% | Inhibition [5]: 73%
SMILES: COC(=O)C1=C(C)N=C(C)/C(=C(/O)OC)C1C(C)C (stereo unspecified)

Rate of oxidation (Cytochrome P450 3A4 [1]): 0.98
SMILES: COC(=O)C1=C(C)N=C(C)/C(=C(/O)OC)C1c1c(F)c(F)cc(F)c1F (stereo unspecified)

Rate of oxidation (Cytochrome P450 3A4 [1]): 0.52
SMILES: CCOC(=O)C1=C(C)NC(C)=C(C(=O)OC)C1c1cccc([N+](=O)[O-])c1 (stereo unspecified) [NITRENDIPINE]
